Experimental data as given in ChEMBL document CHEMBL1154766, “Synthesis and biological evaluation of new podophyllic aldehyde derivatives with cytotoxic and apoptosis-inducing activities” (2010).
Activity calls are given as the source filed them. The calls are words filed in the database; no cut-off is given here.

What was measured:
HT-29 [1] = assay: Induction of apoptosis in human HT-29 cells assessed as accumulation at subG1 phase at 1 uM after 72 hrs by flow cytometry; type: functional
How it was run: (§1)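 HT-29 cells incubated at 1 μM for 24, 48 or 72 h alongside untreated controls. (3-5) × 10⁵ cells fixed overnight in 70% ethanol at 4 °C, PBS-washed three times, then treated 1 h at room temperature with 1 mg/mL RNase A and 20 μg/mL propidium iodide. DNA content read by flow cytometry; apoptosis taken as % cells in sub-G1 peak. Representative of three independent experiments.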

HT-29 [2] = assay: Cell cycle arrest in human HT-29 cells assessed as accumulation at S phase at 1 uM after 48 hrs by flow cytometry; type: functional; how it was run: as §1
MDA-MB-231 = assay: Cytotoxicity against human MDA-MB-231 cells after 72 hrs by SRB assay; type: functional; details: MDA-MB-231, 72 h
How it was run: (§2)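 SRB growth assay: 5 × 10³ cells/well in RPMI, attached 18 h drug-free, then compound added in DMSO/H₂O 3:7 for 72 h. Fixed with cold 50% TCA 60 min at 4 °C, stained 0.4% SRB in 1% acetic acid 10 min, bound dye solubilized in Tris, OD 490 nm. GI50 from 100[(T−T0)/(C−T0)] = 50; mean of triplicates.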

HT-29 [3] = assay: Induction of apoptosis in human HT-29 cells assessed as accumulation at subG1 phase at 1 uM after 24 hrs by flow cytometry; type: functional; how it was run: as §1
HT-29 [4] = assay: Cell cycle arrest in human HT-29 cells assessed as accumulation at G2/M phase at 1 uM after 72 hrs by flow cytometry; type: functional; how it was run: as §1
HT-29 [5] = assay: Cell cycle arrest in human HT-29 cells assessed as accumulation at G2/M phase at 1 uM after 48 hrs by flow cytometry; type: functional; how it was run: as §1
HT-29 [6] = assay: Cytotoxicity against human HT-29 cells after 72 hrs by SRB assay; type: functional; details: HT-29, 72 h; how it was run: as §2
HT-29 [7] = assay: Cell cycle arrest in human HT-29 cells assessed as accumulation at G0/G1 phase at 1 uM after 72 hrs by flow cytometry; type: functional; how it was run: as §1
HT-29 [8] = assay: Cell cycle arrest in human HT-29 cells assessed as accumulation at S phase at 1 uM after 24 hrs by flow cytometry; type: functional; how it was run: as §1
HT-29 [9] = assay: Cell cycle arrest in human HT-29 cells assessed as accumulation at G0/G1 phase at 1 uM after 48 hrs by flow cytometry; type: functional; how it was run: as §1
HT-29 [10] = assay: Induction of apoptosis in human HT-29 cells assessed as accumulation at subG1 phase at 1 uM after 48 hrs by flow cytometry; type: functional; how it was run: as §1
HT-29 [11] = assay: Cell cycle arrest in human HT-29 cells assessed as accumulation at G2/M phase at 1 uM after 24 hrs by flow cytometry; type: functional; how it was run: as §1
HT-29 [12] = assay: Induction of microtubule disruption in human HT-29 cells at 1 uM after 24 hrs; type: cell-based
How it was run: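 HT-29 cells on poly-L-lysine coverslips exposed to 1 μM for 24 h, washed in HPEM (pH 6.6), fixed with 4% paraformaldehyde 15 min, permeabilized with 0.5% Triton X-100. Anti-α-tubulin mouse monoclonal (1:150, 1 h) then CY3 anti-mouse IgG (1 h, 4 °C); nuclei DAPI-stained; imaged by confocal microscopy. Representative of at least three experiments.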

HT-29 [13] = assay: Cell cycle arrest in human HT-29 cells assessed as accumulation at S phase at 1 uM after 72 hrs by flow cytometry; type: functional; how it was run: as §1
A549 = assay: Cytotoxicity against human A549 cells after 72 hrs by SRB assay; type: functional; details: A549, 72 h; how it was run: as §2
HT-29 [14] = assay: Cell cycle arrest in human HT-29 cells assessed as accumulation at G0/G1 phase at 1 uM after 24 hrs by flow cytometry; type: functional; how it was run: as §1

Row | SMILES | Activity (HT-29 [1]) [%] | Activity (HT-29 [2]) [%] | GI50 (MDA-MB-231) [nM] | Activity (HT-29 [3]) [%] | Activity (HT-29 [4]) [%] | Activity (HT-29 [5]) [%] | GI50 (HT-29 [6]) [nM] | Activity (HT-29 [7]) [%] | Activity (HT-29 [8]) [%] | Activity (HT-29 [9]) [%] | Activity (HT-29 [10]) [%] | Activity (HT-29 [11]) [%] | Activity (HT-29 [12]) | Activity (HT-29 [13]) [%] | GI50 (A549) [nM] | Activity (HT-29 [14]) [%]
1 | COc1cc(COC(=O)[C@@H]2C(C=O)=Cc3cc4c(cc3[C@H]2c2cc(OC)c(OC)c(OC)c2)OCO4)cc(OC)c1OC | 32.3 | 5.1 | 42 | 0.5 | 36.5 | 79.5 | 20 | 18.3 | 1.1 | 6.8 | 8.6 | 97.5 | Active | 12.9 | 34 | 0.9
2 | CCOC(=O)COC(=O)[C@@H]1C(C=O)=Cc2cc3c(cc2[C@H]1c1cc(OC)c(OC)c(OC)c1)OCO3 | 30.6 | 3.4 | 110 | 0.5 | 33.8 | 85.6 | 28 | 16.4 | 0.9 | 4.7 | 6.3 | 97.6 | Active | 19.2 | 13 | 1
3 | COc1ccc(NC(=O)[C@@H]2C(C=O)=Cc3cc4c(cc3[C@H]2c2cc(OC)c(OC)c(OC)c2)OCO4)cc1 | 52.6 | 1.8 | 4600 | 13.6 | 2.6 | 2.6 | 800 | 36.4 | 13.2 | 50.4 | 45.2 | 25.2 | inactive | 8.4 | 1200 | 48
4 | COc1cc([C@@H]2c3cc4c(cc3C=C(C=O)[C@H]2C(=O)OCCCBr)OCO4)cc(OC)c1OC | 67.7 | 8.4 | 170 | 29.2 | 0.4 | 18.1 | 140 | 31.6 | 9.7 | 38.9 | 34.6 | 14.2 | inactive | 0.3 | 130 | 46.9
